Bioassay records from PubChem BioAssay.
An excerpt weighted towards active compounds, which were near 1.3% of everything screened.
CRFR2-BP ag – agonists of human CRF-binding protein/CRF-R2 receptor complex; HEK293 CRF-R2/CRF-BP, calcium dye fluorescence (FLIPR); percent of saturating CRF peptide response; activation, % at 13.2 µM; actives 0.46% (n = 350,000);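 active = activation of at least 50%, plus an integration ratio under a set limit after plate pattern correction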
Tn6 DDE FP – disrupts Tn6 cyclic peptide binding to fibrin D-Dimer-E complex; actives 0.21% (n = 370,000); inhibition, % at 8.3 µM; P02675; Fibrin DD(E) TRITC-Tn6 fluorescence polarization displacement;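 active = inhibition above a per-campaign cutoff: mean of compounds within control limits plus 3 SD, cut at about 15% in these data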
Target sequence (P02675 whole entry, looked up): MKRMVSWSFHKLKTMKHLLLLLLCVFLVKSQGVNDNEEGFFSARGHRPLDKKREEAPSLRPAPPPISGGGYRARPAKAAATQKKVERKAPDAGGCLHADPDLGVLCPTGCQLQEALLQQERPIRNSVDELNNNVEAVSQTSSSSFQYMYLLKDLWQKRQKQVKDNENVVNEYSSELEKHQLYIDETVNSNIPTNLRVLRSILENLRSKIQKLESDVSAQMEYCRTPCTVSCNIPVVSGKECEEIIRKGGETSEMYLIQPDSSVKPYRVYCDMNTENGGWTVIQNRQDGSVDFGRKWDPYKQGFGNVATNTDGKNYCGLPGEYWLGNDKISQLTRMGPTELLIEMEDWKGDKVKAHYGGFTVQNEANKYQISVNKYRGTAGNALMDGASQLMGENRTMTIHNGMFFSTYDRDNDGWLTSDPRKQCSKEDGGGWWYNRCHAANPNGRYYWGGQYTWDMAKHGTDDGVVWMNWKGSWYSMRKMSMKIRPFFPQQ
CRFBP-R2 block – CRF-BP/CRF-R2 complex antagonism | HEK293 CRF-R2/CRF-BP, CRF-induced calcium fluorescence | inhibition, % at 11.8 µM | actives 0.59% (n = 350,000);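 active = inhibition of the ligand-induced calcium signal above about 50% at the single tested concentration, limit read from the data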
Tn7 DDE FP – inhibitors of Tn7 peptide binding to human fibrin DD(E). P02675. FP displacement of FITC-Tn7 peptide from fibrin DD(E); 0% = median of compound wells per plate. inhibition, % at 8.3 µM. actives 0.13% (n = 370,000). AID 720508;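 active = inhibition above the mean of compounds falling within the control limits plus 3 SD of them, cut at about 14% in these data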
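Also added: labelled Tn7 tracer, 0.1 µM; Assay system: human fibrin DD(E) protein; Amount: 2 µM fibrin DD(E); Schedule: 10 min compound pre-incubation, 3 h probe incubation at room temperature; Repeats: one replicate per compound; Read-out basis: percent inhibition; Measured by: fluorescence polarization of the labelled Tn7 tracer.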
Numbers stand for hits; 0 = inactive; - = no result shown; ! = a repeat was not active.

SMILES | CRFR2-BP ag | Tn6 DDE FP | CRFBP-R2 block | Tn7 DDE FP
CCCN1CCCCC(NC(=O)c2ccccc2OC)C1=O (stereo not given) | - | 0 | - | 0
O=C(C1=C(O)C(=O)N(CCc2ccccc2)C1c1ccncc1)c1cc2ccccc2o1 (stereo not given) | 0 | 0 | 0 | 0
COc1ccc(CN=C2NN=C(c3ccc(Cl)cc3)CS2)cc1 | 0 | 0 | 0 | 0
COC(=O)c1ccc(-c2ccc3c(c2)[C@]2(CCC[C@@H](OCc4ccccc4)[C@@H]2NC(=O)CCc2ccccc2)C(=O)N3Cc2ccccc2)cc1 | - | 0 | - | 0
CC1=C(C)/C(=N\OS(=O)(=O)c2ccccc2)C=CC1=O | 57 | - | 0 | -
COc1cc(/C=c2\s/c(=C(/C#N)C(=O)N3CCCC3)n(-c3ccccc3)c2=O)ccc1O | 66.9 | 0 | 0 | 0
COc1cc(S(=O)(=O)Nc2ccc(C)cc2)ccc1N=Cc1c(C)c(C#N)c(=O)n(C)c1O | 80 | 0 | 0 | 0
COc1ccc(S(=O)(=O)N2CCCCCC2)cc1C(=O)NCCc1ccccc1 | 0 | 0 | 112.1 | 0
CCCN(CCC)S(=O)(=O)c1ccc(C(=O)OCCN2C(=O)c3cccc4c(N5CCOCC5)ccc(c34)C2=O)cc1 | 114 | - | 0 | -
CC(=O)c1c(N2CCCCC2)nc(=S)n(Cc2ccccc2)c1C | 0 | 0 | 108 | 0
Cc1[nH]c2ccccc2c1/C=C/c1cc[n+](C)cc1 | 81 | 0 | 0 | 0
CCOc1ccc(C(CCc2ccccc2)NC(=O)c2ccccc2OC)cc1OCC (stereo not given) | 0 | - | 76 | -
O=C(N/N=C1/C(=O)c2cccc3cccc1c23)c1ccc(Cl)cc1 | 52 | 0 | 0 | 0
N#CC1=C(N)Oc2cc(O)c(Cl)cc2C1c1ccccc1F (stereo not given) | 192 | 0 | 0 | 0
COc1ccc(NC(=O)c2sc3nc(Cc4ccccc4)cc(C(F)(F)F)c3c2N)cc1OC | 0 | 0 | 0 | 0
Cc1cccc(N2C(=O)C(O)=C(C(=O)c3cccs3)C2c2ccc(F)cc2)n1 (stereo not given) | 0 | 0 | 0 | 0
COc1cccc(-n2nc(C(N)=O)c(O)cc2=O)c1 | 0 | 0 | 0 | 0
O=C(Nc1nc2c(s1)CN(Cc1ccccc1)CC2)c1cccc(S(=O)(=O)N2CCc3ccccc32)c1 | 93.5 | 0 | 0 | 0
COc1ccccc1NC(=O)c1sc2nc(Cc3ccccc3)cc(C(F)(F)F)c2c1N | 58 | - | 0 | -
Cc1ccccc1C(=O)N(C)[C@H]1C[C@H]2c3[nH]c4c(-c5ccccc5)cccc4c3CCN2C[C@H]1[C@H](C)O | - | 0 | - | 0
S=C1NCN(CCc2ccccc2)CN1Cc1ccccc1 | 0 | 0 | 107.8 | 0
COc1ccc2c(c1)CCCN2C(=O)C1CCCN(S(=O)(=O)c2cccc3ccccc23)C1 (stereo not given) | - | 0 | - | 0
CCNC(=S)N/N=C1\C(=O)c2cccc3cccc1c23 | 0 | 0 | 0 | 0
O=C(Oc1c(Br)cc([N+](=O)[O-])cc1Br)c1cccnc1 | 0 | 0 | 68 | 0
O=C(CC1CCCCC1)c1c(O)c2ccccc2oc1=O | 69.7 | 0 | 0 | 0
SMILES | CRFR2-BP ag | Tn6 DDE FP | CRFBP-R2 block | Tn7 DDE FP
O=C1c2ccccc2-c2onc3ccc(NCc4ccco4)c1c23 | 147.8 | - | 0 | -
O=C(COC(=O)CSc1cc(Cl)ccc1Cl)NCc1ccc2c(c1)OCO2 | 52 | 0 | 0 | 0
O=C(O)C1C2C=CC(O2)C1C(=O)Nc1ccccc1C(F)(F)F (stereo not given) | 0 | 0 | 57.8 | 0
Cc1ccccc1-c1cc2nc(-c3ccc([N+](=O)[O-])cc3)cc(=O)n2[nH]1 | 0 | 0 | 71 | 0
O=C(Oc1ccc2c(c1)O/C(=C\c1ccncc1)C2=O)c1cccs1 | 0 | 0 | 0 | 0
COC(=O)C1=NN(C(=O)c2ccc(Br)cc2)C(O)(C(C)(C)C)C1 (stereo not given) | 52 | 0 | 0 | 0
CC1=C(C(=O)OC(C)C)C(c2cccs2)N2C(=O)C(C)SC2=N1 (stereo not given) | 0 | 0 | 50 | 0
COc1ccc(OC)c(NC(=S)N2CCN(Cc3ccccc3)CC2)c1 | 0 | 0 | 0 | 0
CCCCOCCCNC(=O)C[C@H]1C[C@@]2(C(=O)OC)C(=C[C@H](C3CCCC3)O[C@@H]2C)N(CCc2ccc(OC)c(OC)c2)C1=O | - | 0 | - | 0
O=C(O)c1cc(Cl)ccc1-c1ccc(/C=C/c2cc(C(F)(F)F)[nH]c(=O)n2)o1 | 204.8 | 0 | 0 | 0
OC(C#CCN1CCCC1)(c1ccccc1)c1cccnc1 (stereo not given) | 0 | 0 | 0 | 0
CCSc1nnc(-c2sc3nnc(-c4ccccc4)c(-c4ccccc4)c3c2N)o1 | 116 | 0 | 0 | 0
CCCCc1nc2ccccc2c(NC(=O)CN(CC)CC)c1CCC | 0 | 0 | 98 | 0
CCOc1ccc(NC(=O)Nc2cc(C)ccc2F)cc1 | 0 | 0 | 66 | 0
Cc1ccc(S(=O)(=O)Nc2ccccc2/C=N/c2nc3ccccc3n2C)cc1 | 0 | - | 71 | -
CC(=O)c1c(N2CCN(Cc3ccccc3)CC2)nc(=S)n(Cc2ccccc2)c1C | 0 | 0 | 0 | 0
CCCCNC(=O)C[C@@H]1C(=O)N2CCCC3=C2[C@@]1(C(=O)OC)CCCC3 | - | 0 | - | 0
C=CCOc1ccc(C2C(C(=O)c3cccs3)=C(O)C(=O)N2c2nnc(C)s2)cc1 (stereo not given) | 0 | 0 | 0 | 0
CC(=O)Oc1oc(-c2ccccc2)nc1C=Nc1ccccc1 | 57 | 0 | 0 | 0
COC(=O)[C@]1(CNC(=O)C(F)(F)F)CC(=O)N(C)[C@@H]1c1ccccc1 | - | 0 | - | 0
O=C(c1ccc(Br)cc1)N1CCN(c2ncccn2)CC1 | 0 | 0 | 94.3 | 0
Cc1ccccc1C1NC(c2ccccc2C)C(C)C(=O)C1C (stereo not given) | 0 | 0 | 0 | 0
O=C(O)CCC(=O)Nc1ccc(Br)c(Cl)c1 | 0 | 0 | 67 | 0
O=C1CCc2cc(S(=O)(=O)N3CCC(C(=O)NC4CCCCCCC4)CC3)ccc2N1 | 0 | 0 | 68 | 0
COC(=O)[C@]12C[C@H](CC(=O)N3CCCC3)C(=O)N(CCC3=CCCCC3)C1=C[C@H](C1CCCC1)O[C@@H]2C | - | 0 | - | 0
SMILES | CRFR2-BP ag | Tn6 DDE FP | CRFBP-R2 block | Tn7 DDE FP
CC(C)(C)C(=O)NC(=S)NNC(=O)c1ccc(Cl)cc1Cl | 129 | 0 | 0 | 0
Cc1cc(C(F)(F)F)c2c(N)c(C(=O)NC3CC3)sc2n1 | 0 | 0 | 0 | 0
O=C(NCC1CC1)c1cccc2c1C(=O)c1ccc(N3CCCC3)cc1S2(=O)=O | 0 | 0 | 0 | 0
CCn1c(SCC(=O)Nc2ccccc2F)nnc1-c1ccoc1C | 0 | 0 | 0 | 0
CCOc1c(C)cc(-c2ncccc2O)cc1C | 0 | 0 | 52! | 0
COc1ccc(S(=O)(=O)N/N=C(/C)c2ccc(Cl)cc2)cc1 | 0 | 0 | 0 | 0
CN(CCO)S(=O)(=O)c1ccc2c(c1)C(=NNC(N)=O)c1cc(S(=O)(=O)N(C)CCO)ccc1-2 | 0 | 0 | 85.1 | 0
